Results published in ChEMBL document CHEMBL1137730, “Synthesis and antiparasitic and antifungal evaluation of 2'-arylsubstituted-1H,1'H-[2,5']bisbenzimidazolyl-5-carboxamidines” (Eur J Med Chem, 2009).
Values after ≈ are worked out from the molar mass of the structure shown.

Key:
Candida albicans = assay: Antifungal activity against Candida albicans ATCC 10231 by macro-broth dilution method; format: functional
Procedure, shortened: (§1)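 Macro-broth (tube) dilution; compounds and reference drugs dissolved in water or 40% DMSO-water as 400 µg/mL stock, brought to 100 µg/mL in the first tube by 4-fold dilution with culture medium and fungal suspension. Result reported as MIC.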

Plasmodium falciparum = assay: Antiparasitic activity against Plasmodium falciparum K1; format: functional, organism-based
Leishmania donovani [1] = assay: Antiparasitic activity against Leishmania donovani MHOM-ET/67/L82 at 0.81 ug/ml; format: functional
Leishmania donovani [2] = assay: Antiparasitic activity against Leishmania donovani MHOM-ET/67/L82 at 4.85 ug/ml; format: functional
Trypanosoma cruzi [3] = assay: Antiparasitic activity against Trypanosoma cruzi Tulahuen C4 containing lacz gene at 0.81 ug/ml; format: functional; conditions: Tulahen C4
Trypanosoma cruzi [4] = assay: Antiparasitic activity against Trypanosoma cruzi Tulahuen C4 containing lacz gene at 4.85 ug/ml; format: functional; conditions: Tulahen C4
Pichia kudriavzevii = assay: Antifungal activity against Candida krusei ATCC 6258 by macro-broth dilution method; format: functional; procedure, shortened: as §1
L6 = assay: Cytotoxicity against rat L6 cells by alamar blue assay; format: cell-based
Procedure, shortened: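 Rat L-6 myoblasts in culture; viability read by Alamar Blue.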

[5] = test system: Trypanosoma brucei rhodesiense; assay: Antiparasitic activity against Trypanosoma brucei rhodesiense STIB900; format: functional, organism-based

Row | Structure (SMILES) | MIC (Candida albicans) [µg/mL] | IC50 (Plasmodium falciparum) [µg/mL] | inhibition at 0.81 µg/mL (Leishmania donovani [1]) [%] | inhibition at 4.85 µg/mL (Leishmania donovani [2]) [%] | inhibition at 0.81 µg/mL (Trypanosoma cruzi [3]) [%] | inhibition at 4.85 µg/mL (Trypanosoma cruzi [4]) [%] | MIC (Pichia kudriavzevii) [µg/mL] | IC50 (L6) [µg/mL] | IC50 [5] [µg/mL]
1 | N=C(N)c1ccc2[nH]c(-c3ccc4nc(-c5cc(C(F)(F)F)cc(C(F)(F)F)c5)[nH]c4c3)nc2c1 | 50 (≈ 102 µM) | 0.63 (≈ 1.29 µM) | ≤ 50 | ≤ 70 | ≤ 50 | ≤ 70 | 25 (≈ 51.2 µM) | 76.8 (≈ 157 µM) | –
2 | COc1ccc(-c2nc3ccc(-c4nc5cc(C(=N)N)ccc5[nH]4)cc3[nH]2)cc1 | > 100 | 0.015 (≈ 0.0392 µM) | – | – | – | – | – | 10 (≈ 26.1 µM) | 0.009 (≈ 0.0235 µM)
3 | N=C(N)c1ccc2[nH]c(-c3ccc4nc(-c5ccccc5F)[nH]c4c3)nc2c1 | 12.5 (≈ 33.7 µM) | 0.007 (≈ 0.0189 µM) | ≤ 50 | ≤ 70 | ≤ 50 | ≤ 70 | 12.5 (≈ 33.7 µM) | 26.8 (≈ 72.4 µM) | 0.08 (≈ 0.216 µM)
4 | N=C(N)c1ccc2[nH]c(-c3ccc4nc(-c5ccc(F)cc5)[nH]c4c3)nc2c1 | 25 (≈ 67.5 µM) | 0.01 (≈ 0.027 µM) | ≤ 50 | ≤ 70 | ≤ 50 | ≤ 70 | 12.5 (≈ 33.7 µM) | 2.48 (≈ 6.7 µM) | 0.04 (≈ 0.108 µM)
5 | N=C(N)c1ccc2[nH]c(-c3ccc4nc(-c5ccc(OCc6ccccc6)cc5)[nH]c4c3)nc2c1 | 12.5 (≈ 27.3 µM) | 0.017 (≈ 0.0371 µM) | ≤ 50 | ≤ 70 | ≤ 50 | ≤ 70 | 25 (≈ 54.5 µM) | 17.4 (≈ 37.9 µM) | 0.81 (≈ 1.77 µM)
6 | CC(C)(C)c1ccc(-c2nc3ccc(-c4nc5cc(C(=N)N)ccc5[nH]4)cc3[nH]2)cc1 | 1.56 (≈ 3.82 µM) | 0.031 (≈ 0.0759 µM) | ≤ 50 | ≤ 70 | ≤ 50 | ≤ 70 | 12.5 (≈ 30.6 µM) | 13 (≈ 31.8 µM) | 1.06 (≈ 2.59 µM)
7 | N=C(N)c1ccc2[nH]c(-c3ccc4nc(-c5ccc(OCc6ccccc6)c(OCc6ccccc6)c5)[nH]c4c3)nc2c1 | 25 (≈ 44.3 µM) | 0.061 (≈ 0.108 µM) | ≤ 50 | ≤ 70 | ≤ 50 | ≤ 70 | 50 (≈ 88.6 µM) | > 90 | 1.06 (≈ 1.88 µM)
8 | OC(Cn1cncn1)(Cn1cncn1)c1ccc(F)cc1F [FLUCONAZOLE] | 0.78 (≈ 2.55 µM) | – | – | – | – | – | 25 (≈ 81.6 µM) | – | –
9 | COc1cc(-c2nc3ccc(-c4nc5cc(C(=N)N)ccc5[nH]4)cc3[nH]2)ccc1OCc1ccccc1 | 25 (≈ 51.2 µM) | 0.023 (≈ 0.0471 µM) | ≤ 50 | ≤ 70 | ≤ 50 | ≤ 70 | 50 (≈ 102 µM) | 19.8 (≈ 40.5 µM) | 0.57 (≈ 1.17 µM)
10 | N=C(N)c1ccc2[nH]c(-c3ccc4nc(-c5ccc(Oc6ccc(Cl)cc6)cc5)[nH]c4c3)nc2c1 | 25 (≈ 52.2 µM) | 0.028 (≈ 0.0585 µM) | ≤ 50 | ≤ 70 | ≤ 50 | ≤ 70 | 25 (≈ 52.2 µM) | 46 (≈ 96 µM) | 0.708 (≈ 1.48 µM)
11 | N=C(N)c1ccc2[nH]c(-c3ccc4nc(-c5ccc(O)cc5)[nH]c4c3)nc2c1 | 0.78 (≈ 2.12 µM) | 0.013 (≈ 0.0353 µM) | – | – | – | – | – | 4.2 (≈ 11.4 µM) | 0.017 (≈ 0.0461 µM)
12 | N=C(N)c1ccc2[nH]c(-c3ccc4nc(-c5cccc6ccccc56)[nH]c4c3)nc2c1 | 0.78 (≈ 1.94 µM) | 0.016 (≈ 0.0398 µM) | ≤ 50 | ≤ 70 | ≤ 50 | ≤ 70 | 12.5 (≈ 31.1 µM) | 8.72 (≈ 21.7 µM) | 0.48 (≈ 1.19 µM)
13 | Nc1nc(N)nc(Nc2ccc([As]3SCC(CO)S3)cc2)n1 (stereo unspecified) [MELARSOPROL] | – | – | – | – | – | – | – | – | 0.003
14 | COc1ccc(Oc2ccc(-c3nc4ccc(-c5nc6cc(C(=N)N)ccc6[nH]5)cc4[nH]3)cc2)cc1OC | 3.12 (≈ 6.18 µM) | 0.015 (≈ 0.0297 µM) | ≤ 50 | ≤ 70 | ≤ 50 | ≤ 70 | 6.25 (≈ 12.4 µM) | 29.4 (≈ 58.3 µM) | 0.036 (≈ 0.0714 µM)
15 | COc1ccc(-c2nc3ccc(-c4nc5cc(C(=N)N)ccc5[nH]4)cc3[nH]2)cc1OC | 25 (≈ 60.6 µM) | 0.008 (≈ 0.0194 µM) | ≤ 50 | ≤ 70 | ≤ 50 | ≤ 70 | 25 (≈ 60.6 µM) | > 90 | 0.06 (≈ 0.145 µM)
16 | N=C(N)c1ccc2[nH]c(-c3ccc4nc(-c5cc(C(F)(F)F)ccc5Cl)[nH]c4c3)nc2c1 | – | 0.064 (≈ 0.141 µM) | ≤ 50 | ≤ 70 | ≤ 50 | ≤ 70 | – | 31.8 (≈ 69.9 µM) | –
17 | N=C(N)c1ccc2[nH]c(-c3ccc4nc(-c5cc(F)ccc5Oc5ccc(Cl)cc5)[nH]c4c3)nc2c1 | 50 (≈ 101 µM) | 0.634 (≈ 1.28 µM) | ≤ 50 | ≤ 70 | ≤ 50 | ≤ 70 | 50 (≈ 101 µM) | > 90 | –
18 | N=C(N)c1ccc2[nH]c(-c3ccc4nc(-c5ccccc5Oc5ccc(Cl)cc5)[nH]c4c3)nc2c1 | 50 (≈ 104 µM) | 0.193 (≈ 0.403 µM) | ≤ 50 | ≤ 70 | ≤ 50 | ≤ 70 | 50 (≈ 104 µM) | > 90 | –
19 | COc1cc(OC)cc(-c2nc3ccc(-c4nc5cc(C(=N)N)ccc5[nH]4)cc3[nH]2)c1 | 50 (≈ 121 µM) | 0.017 (≈ 0.0412 µM) | ≤ 50 | ≤ 70 | ≤ 50 | ≤ 70 | 50 (≈ 121 µM) | 25.5 (≈ 61.8 µM) | 0.59 (≈ 1.43 µM)
20 | N=C(N)c1ccc2[nH]c(-c3ccc4nc(-c5ccc6ccccc6c5)[nH]c4c3)nc2c1 | 6.25 (≈ 15.5 µM) | 0.016 (≈ 0.0398 µM) | ≤ 50 | ≤ 70 | ≤ 50 | ≤ 70 | 25 (≈ 62.1 µM) | 34.7 (≈ 86.2 µM) | 0.389 (≈ 0.967 µM)
21 | CC(C)(C)c1cccc(-c2nc3ccc(-c4nc5cc(C(=N)N)ccc5[nH]4)cc3[nH]2)c1O | 3.12 (≈ 7.35 µM) | 0.211 (≈ 0.497 µM) | ≤ 50 | ≤ 70 | ≤ 50 | ≤ 70 | 6.25 (≈ 14.7 µM) | 13.4 (≈ 31.6 µM) | –
22 | N=C(N)c1ccc2[nH]c(-c3ccc4nc(-c5ccc(F)c(F)c5)[nH]c4c3)nc2c1 | 25 (≈ 64.4 µM) | 0.015 (≈ 0.0386 µM) | ≤ 50 | ≤ 70 | ≤ 50 | ≤ 70 | 25 (≈ 64.4 µM) | 29.8 (≈ 76.7 µM) | 0.33 (≈ 0.85 µM)
